This passage reports Activity results from ChEMBL document CHEMBL1142437, “Constrained analogues of procaine as novel small molecule inhibitors of DNA methyltransferase-1” (J Med Chem, 2008).

One assay concerns HL-60. Put plainly: Induction of chromosomal satellite repeats demethylation in human HL60 cells at 0.5 mM after 72 hrs. The class given is functional, cell-based. In outline: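 HL60 human myeloid leukemia cells exposed 72 h to 0.5 mM drug in DMSO, DMSO (1%) as control. Methylation of chromosomal satellite repeats (C1S2) assessed by COBRA assay on genomic DNA.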
For assay [1], the target named is DNA (cytosine-5)-methyltransferase 1 (Homo sapiens) (UniProt P26358). Put plainly: Inhibition of human recombinant DNMT1 expressed in Sf9 cells.
Chain of DNA (cytosine-5)-methyltransferase 1 (Homo sapiens) (P26358 whole entry): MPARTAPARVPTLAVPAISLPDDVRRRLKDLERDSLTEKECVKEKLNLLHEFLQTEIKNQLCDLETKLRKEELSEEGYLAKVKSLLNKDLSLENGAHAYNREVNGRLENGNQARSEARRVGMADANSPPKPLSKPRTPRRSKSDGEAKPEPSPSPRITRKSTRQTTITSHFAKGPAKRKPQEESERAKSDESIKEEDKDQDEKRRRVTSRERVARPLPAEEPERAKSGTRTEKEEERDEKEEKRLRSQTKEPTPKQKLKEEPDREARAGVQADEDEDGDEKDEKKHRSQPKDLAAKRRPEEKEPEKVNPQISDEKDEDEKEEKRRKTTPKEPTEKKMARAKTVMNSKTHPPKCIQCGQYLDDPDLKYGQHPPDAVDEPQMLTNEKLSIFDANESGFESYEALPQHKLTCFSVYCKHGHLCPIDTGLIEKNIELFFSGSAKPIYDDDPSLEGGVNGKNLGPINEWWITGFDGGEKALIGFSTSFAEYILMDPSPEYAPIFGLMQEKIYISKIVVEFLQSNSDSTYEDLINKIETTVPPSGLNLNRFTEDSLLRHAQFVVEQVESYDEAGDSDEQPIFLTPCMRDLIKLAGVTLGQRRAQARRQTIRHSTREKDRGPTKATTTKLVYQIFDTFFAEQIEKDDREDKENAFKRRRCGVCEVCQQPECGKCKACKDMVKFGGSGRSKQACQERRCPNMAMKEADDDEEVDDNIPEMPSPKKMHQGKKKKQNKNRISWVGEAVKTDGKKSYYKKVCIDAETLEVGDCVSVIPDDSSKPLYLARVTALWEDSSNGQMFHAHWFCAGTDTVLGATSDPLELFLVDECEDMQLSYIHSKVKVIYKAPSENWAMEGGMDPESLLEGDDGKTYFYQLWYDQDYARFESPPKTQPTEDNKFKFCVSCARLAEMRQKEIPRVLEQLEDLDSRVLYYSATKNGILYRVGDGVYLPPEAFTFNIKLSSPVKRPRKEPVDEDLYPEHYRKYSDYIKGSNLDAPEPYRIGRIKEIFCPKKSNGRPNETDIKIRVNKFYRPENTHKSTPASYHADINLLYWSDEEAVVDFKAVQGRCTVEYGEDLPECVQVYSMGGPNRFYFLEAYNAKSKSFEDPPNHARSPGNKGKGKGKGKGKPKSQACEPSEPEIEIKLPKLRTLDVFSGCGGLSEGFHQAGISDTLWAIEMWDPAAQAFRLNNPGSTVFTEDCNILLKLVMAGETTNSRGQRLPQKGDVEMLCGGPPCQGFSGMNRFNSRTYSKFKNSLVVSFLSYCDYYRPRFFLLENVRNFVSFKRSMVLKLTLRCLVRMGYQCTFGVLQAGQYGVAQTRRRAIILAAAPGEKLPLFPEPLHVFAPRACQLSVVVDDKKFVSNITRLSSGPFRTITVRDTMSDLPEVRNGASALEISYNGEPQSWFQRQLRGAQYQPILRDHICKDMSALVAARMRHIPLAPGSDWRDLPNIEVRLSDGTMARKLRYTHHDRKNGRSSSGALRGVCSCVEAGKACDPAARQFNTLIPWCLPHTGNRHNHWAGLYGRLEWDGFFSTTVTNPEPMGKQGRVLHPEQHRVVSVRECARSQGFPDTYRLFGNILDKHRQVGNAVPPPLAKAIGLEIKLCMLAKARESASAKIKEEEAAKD

Active and inactive are the calls of the source. No cut-off for these calls is given here.

For `CCN(CC)CCOC(=O)c1ccc(N)cc1`, in the assay on HL-60, the outcome was Active.
For the molecule `O=[N+]([O-])c1ccc(C2=N[C@@H](CN3CCCC3)CO2)cc1`, in assay [1], the outcome was Active.
Same read-out and setting: as for `CCN(CC)C[C@@H]1COC(c2ccc([N+](=O)[O-])cc2)=N1`, the entry is “Active”.
In the case of `CCN(CC)C[C@H]1CN=C(c2ccc([N+](=O)[O-])cc2)O1`, in assay [1], the outcome was Active.
Turning to `O=[N+]([O-])c1ccc(C2=N[C@H](CN3CCCC3)CO2)cc1`, the outcome in assay [1] was Active.
For `O=[N+]([O-])c1ccc(C2=NC[C@H](CN3CCCC3)O2)cc1`, the outcome (in the assay with HL-60; in assay [1]) was Active.
For the molecule `CCN(CC)C[C@H]1COC(c2ccc([N+](=O)[O-])cc2)=N1`, the result in assay [1] was Active.
In the case of `CCN(CC)C[C@@H]1CN=C(c2ccc([N+](=O)[O-])cc2)O1`, in assay [1], the result was Active.
